In ChEMBL document CHEMBL2401731, “Synthesis and pharmacological evaluation of 2-aryloxy/arylamino-5-cyanobenzenesulfonylureas as novel thromboxane A₂ receptor antagonists” (Eur J Med Chem, 2013) one finds Ratio IC50, IC50 and inhibition data, which are given here for 34 molecules.

Activity calls are given as the source filed them. No cut-off for these calls is given here.

The species named for one assay is Homo sapiens. The assay can be described thus: Selectivity index, ratio of IC50 for human thromboxane A2 receptor alpha to IC50 for human thromboxane A2 receptor beta. In short, it runs like this:
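IC50 at TPα divided by IC50 at TPβ. Both IC50s come from U-46619-stimulated Fluo-4 calcium mobilization in HEK293 cells stably expressing each isoform. Mean ± SD of three separate experiments.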

Assay [1] deals with T1, Thromboxane A2 receptor (Homo sapiens, UniProt P21731).
T1 sequence (P21731 whole entry): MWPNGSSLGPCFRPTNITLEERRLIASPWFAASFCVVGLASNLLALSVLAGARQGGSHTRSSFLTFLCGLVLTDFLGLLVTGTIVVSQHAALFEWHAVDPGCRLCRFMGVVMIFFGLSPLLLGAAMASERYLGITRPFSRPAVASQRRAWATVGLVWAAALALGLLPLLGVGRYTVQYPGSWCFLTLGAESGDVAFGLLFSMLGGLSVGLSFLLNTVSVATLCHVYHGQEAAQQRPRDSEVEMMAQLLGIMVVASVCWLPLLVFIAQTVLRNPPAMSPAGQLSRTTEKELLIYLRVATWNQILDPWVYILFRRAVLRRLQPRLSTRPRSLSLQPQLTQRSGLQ
The assay can be described thus: Antagonist activity at human thromboxane A2 receptor alpha over-expressed in HEK293 cells assessed as inhibition of U-46619-induced intracellular calcium mobilization by fluorescence assay. It counts as functional, cell-based. In short, it runs like this: (§1)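 HEK293 cells stably expressing HA-tagged TPα or TPβ, grown in DMEM/10% FBS. Trypsinized cells washed in Krebs-HEPES buffer, pH 7.4, loaded 1 h with Fluo-4/AM, rinsed, 150,000 cells/well. Compound at 10^-9 to 10^-5 M final, then stimulated with U-46619. Fluorescence read at 538 nm, calibrated to [Ca2+]i with Triton X-100/EGTA. IC50 from concentration-response curves, three independent experiments.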

Assay [2] has as its target T1, Thromboxane A2 receptor. The assay can be described thus: Antagonist activity at human thromboxane A2 receptor beta over-expressed in HEK293 cells assessed as inhibition of U-46619-induced intracellular calcium mobilization mobilization by fluorescence assay. It counts as functional, cell-based. In short, it runs like this: as §1
The subject of the next assay is Platelet. The assay can be described thus: Antiplatelet activity against human platelets assessed as inhibition of U-46619-induced platelet aggregation at 10 uM after 1 min. Format: functional, cell-based.
Assay [3] is described as follows: Antiplatelet activity against human platelets assessed as inhibition of U-46619-induced platelet aggregation at 1 uM after 1 min. It counts as functional, cell-based. The essentials:
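Human platelet-rich plasma is taken from donors free of medication for at least 14 days, obtained at 100×g for 10 min, and adjusted to […] with platelet-poor plasma. Platelets incubated with test sample or 0.1% DMSO at 37 °C for 1 min, then U-46619 added to trigger aggregation. Aggregation measured by light transmission. Means ± SD, n ≥ 2.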

Regarding `CC(C)NC(=O)NS(=O)(=O)c1cc(C#N)ccc1Oc1ccc(I)cc1`, the Ratio IC50 in the assay listed under Homo sapiens is 1. The IC50 was determined as 9.52 µM on Thromboxane A2 receptor [1] and 9.49 µM at Thromboxane A2 receptor [2].
On to `CCCCCNC(=O)NS(=O)(=O)c1cc(C#N)ccc1Oc1ccc(Cl)cc1`, for which, in the assay filed under Homo sapiens, the Ratio IC50 is 0.9. Also, the IC50 on Thromboxane A2 receptor [1] came to 8.64 µM; at Thromboxane A2 receptor [2] it was 8.72 µM.
In the case of `Cc1cccc(Nc2ccc(C#N)cc2S(=O)(=O)NC(=O)NC(C)(C)C)c1`, the inhibition entry in the assay on Platelet is “Active”. For the same molecule, in the assay filed under Homo sapiens, the Ratio IC50 came out at 0.7. Further, the 50% inhibitory concentration (IC50) was determined as 1.59 µM at Thromboxane A2 receptor [1], 0.726 µM in assay [3] and 2.2 µM on Thromboxane A2 receptor [2].
`CCCCCNC(=O)NS(=O)(=O)c1cc(C#N)ccc1Oc1ccc(Br)cc1`: the Ratio IC50 in the assay filed under Homo sapiens was 0.9. Besides, the figures for the IC50 at Thromboxane A2 receptor [1] and on Thromboxane A2 receptor [2] were 8.52 µM and 9.54 µM, respectively.
As to `Cc1ccccc1Nc1ccc(C#N)cc1S(=O)(=O)NC(=O)NC(C)C`, the inhibition result in the assay with Platelet was “Active”. The Ratio IC50 in the assay listed under Homo sapiens was determined as 0.7. Moreover, the values for the IC50 at Thromboxane A2 receptor [1] and at Thromboxane A2 receptor [2] were 7.24 µM and 10.1 µM, respectively.
Consider `CCCCCNC(=O)NS(=O)(=O)c1cc(C#N)ccc1Nc1ccc(F)cc1`, for which the Ratio IC50 in the assay filed under Homo sapiens is 1.05. Further, the concentration for half-maximal inhibition (IC50) was determined as 6.78 µM on Thromboxane A2 receptor [1] and 6.45 µM at Thromboxane A2 receptor [2].
In the case of `CCCCCNC(=O)NS(=O)(=O)c1cc(C#N)ccc1Oc1cccc(C)c1`, in the assay on Platelet, the inhibition result was “Active”. The Ratio IC50 in the assay listed under Homo sapiens was 2. The values for the half-maximal inhibitory concentration (IC50) on Thromboxane A2 receptor [1] and at Thromboxane A2 receptor [2] were 1.33 µM and 0.68 µM, respectively.
Consider `CC(C)(C)NC(=O)NS(=O)(=O)c1cc(C#N)ccc1Nc1ccc(F)cc1`, for which the Ratio IC50 in the assay filed under Homo sapiens was determined as 0.95. Further, the IC50 at Thromboxane A2 receptor [1] worked out at 4.64 µM; on Thromboxane A2 receptor [2], 4.91 µM.
With `CC(C)NC(=O)NS(=O)(=O)c1cc(C#N)ccc1Oc1ccc(F)cc1`, the Ratio IC50 in the assay filed under Homo sapiens came to 1. Further, the IC50 at Thromboxane A2 receptor [1] was 9.62 µM; at Thromboxane A2 receptor [2], 9.3 µM.
For `CCCCCNC(=O)NS(=O)(=O)c1cc(C#N)ccc1Oc1ccc(F)cc1`, the Ratio IC50 in the assay filed under Homo sapiens worked out at 0.9. Also, the results for the IC50 on Thromboxane A2 receptor [1] and on Thromboxane A2 receptor [2] were 9.43 µM and 9.53 µM, respectively.
Turning to `CC(C)(C)NC(=O)NS(=O)(=O)c1cc(C#N)ccc1Oc1ccc(I)cc1`, the Ratio IC50 in the assay filed under Homo sapiens turned out to be 0.9. Moreover, the IC50 at Thromboxane A2 receptor [1] was determined as 5.52 µM; on Thromboxane A2 receptor [2], 5.54 µM.
Turning to `Cc1cccc(Nc2ccc(C#N)cc2S(=O)(=O)NC(=O)NC(C)C)c1`, the inhibition entry with Platelet was “Active”. Further, the Ratio IC50 in the assay filed under Homo sapiens amounted to 1. Also, the IC50 on Thromboxane A2 receptor [1] is 9.5 µM; on Thromboxane A2 receptor [2] it was 9.11 µM.
Turning to `Cc1ccc(Oc2ccc(C#N)cc2S(=O)(=O)NC(=O)NC(C)C)cc1`, the inhibition result in the assay with Platelet is “Active”. Besides, the Ratio IC50 in the assay listed under Homo sapiens was 2.3. The IC50 at Thromboxane A2 receptor [1] turned out to be 3.05 µM; at Thromboxane A2 receptor [2], 1.35 µM.
Taken in the same sequence, the figures for `CCCCCNC(=O)NS(=O)(=O)c1cc(C#N)ccc1Nc1ccc(C)cc1` were “Active”, 0.5, 1.04 µM and 2.06 µM.
Consider `Cc1ccc(Oc2ccc(C#N)cc2S(=O)(=O)NC(=O)NC(C)(C)C)cc1`, for which, in the assay with Platelet, the inhibition entry is “Active”. The IC50 was 0.75 µM on Thromboxane A2 receptor [1], 0.649 µM in assay [3] and 0.68 µM on Thromboxane A2 receptor [2].
With `CC(C)(C)NC(=O)NS(=O)(=O)c1cc(C#N)ccc1Oc1ccc(Cl)cc1`, the Ratio IC50 in the assay listed under Homo sapiens came to 1.1. In addition, the figures for the IC50 on Thromboxane A2 receptor [1] and at Thromboxane A2 receptor [2] were 5.64 µM and 5.27 µM, respectively.
Consider `CC(C)NC(=O)NS(=O)(=O)c1cc(C#N)ccc1Oc1ccc(Br)cc1`, for which the Ratio IC50 in the assay filed under Homo sapiens worked out at 1. Besides, the IC50 at Thromboxane A2 receptor [1] stood at 9.47 µM; at Thromboxane A2 receptor [2], 9.13 µM.
On to `CCCCCNC(=O)NS(=O)(=O)c1cc(C#N)ccc1Nc1cccc(C)c1`, for which the inhibition entry with Platelet is “Active”. Moreover, in the assay filed under Homo sapiens, the Ratio IC50 came out at 1.3. Moreover, the figures for the IC50 at Thromboxane A2 receptor [1] and on Thromboxane A2 receptor [2] were 2.95 µM and 2.33 µM, respectively.
Taken in the same sequence, the figures for `CCCCCNC(=O)NS(=O)(=O)c1cc(C#N)ccc1Oc1ccc(C)cc1` were “Active”, 1.4, 0.9 µM and 0.63 µM.
The like results for `Cc1cccc(Oc2ccc(C#N)cc2S(=O)(=O)NC(=O)NC(C)C)c1` were, in that order, “Active”, 1.4, 2.38 µM and 1.69 µM.
As to `Cc1ccccc1Oc1ccc(C#N)cc1S(=O)(=O)NC(=O)NC(C)(C)C`, in the assay on Platelet, the inhibition result is “Active”. In addition, the 50% inhibitory concentration (IC50) is 3.69 µM on Thromboxane A2 receptor [1], 0.966 µM in assay [3] and 1.47 µM at Thromboxane A2 receptor [2].
In the case of `Cc1ccc(Nc2ccc(C#N)cc2S(=O)(=O)NC(=O)NC(C)C)cc1`, the inhibition entry with Platelet is “Active”. Also, in the assay filed under Homo sapiens, the Ratio IC50 was 0.9. The IC50 on Thromboxane A2 receptor [1] was determined as 4.11 µM; on Thromboxane A2 receptor [2] it was 4.22 µM.
As to `Cc1cccc(Oc2ccc(C#N)cc2S(=O)(=O)NC(=O)NC(C)(C)C)c1`, in the assay on Platelet, the inhibition result is “Active”. The values for the half-maximal inhibitory concentration (IC50) (at Thromboxane A2 receptor [1]; in assay [3]; at Thromboxane A2 receptor [2]) were 1.05 µM, 0.705 µM and 0.69 µM, respectively.
Take `CCCCCNC(=O)NS(=O)(=O)c1cc(C#N)ccc1Nc1ccccc1C`: the inhibition entry in the assay with Platelet was “Active”. The Ratio IC50 in the assay filed under Homo sapiens came out at 0.4. Also, the IC50 on Thromboxane A2 receptor [1] turned out to be 3.19 µM; on Thromboxane A2 receptor [2] it was 7.85 µM.
Turning to `CC(C)(C)NC(=O)NS(=O)(=O)c1cc(C#N)ccc1Oc1ccc(F)cc1`, the Ratio IC50 in the assay filed under Homo sapiens came out at 1.2. Also, the IC50 at Thromboxane A2 receptor [1] worked out at 4.35 µM; at Thromboxane A2 receptor [2], 3.89 µM.
Consider `CC(C)NC(=O)NS(=O)(=O)c1cc(C#N)ccc1Nc1ccc(F)cc1`, for which, in the assay filed under Homo sapiens, the Ratio IC50 stood at 1.04. In addition, the IC50 came out at 8.17 µM on Thromboxane A2 receptor [1] and 7.83 µM on Thromboxane A2 receptor [2].
Taken in the same sequence, the figures for `CCCCCNC(=O)NS(=O)(=O)c1cc(C#N)ccc1Oc1ccc(I)cc1` were 1, 9.52 µM and 9.49 µM.
Turning to `CCCCCNC(=O)NS(=O)(=O)c1cc(C#N)ccc1Oc1ccccc1C`, the inhibition result in the assay on Platelet was “Active”. Further, the Ratio IC50 in the assay listed under Homo sapiens stood at 1.3. The IC50 on Thromboxane A2 receptor [1] stood at 2.24 µM; at Thromboxane A2 receptor [2] it was 1.78 µM.
Consider `Cc1ccc(Nc2ccc(C#N)cc2S(=O)(=O)NC(=O)NC(C)(C)C)cc1`, for which, in the assay on Platelet, the inhibition result is “Active”. In addition, the IC50 at Thromboxane A2 receptor [1] turned out to be 0.85 µM; in assay [3], 0.504 µM; at Thromboxane A2 receptor [2], 1.04 µM.
The like results for `Cc1ccccc1Nc1ccc(C#N)cc1S(=O)(=O)NC(=O)NC(C)(C)C` were, in that order, “Active”, 2.75 µM, 0.971 µM and 4.78 µM.
Regarding `CC(C)NC(=O)NS(=O)(=O)c1cc(C#N)ccc1Oc1ccc(Cl)cc1`, the Ratio IC50 in the assay filed under Homo sapiens came out at 1.1. The IC50 at Thromboxane A2 receptor [1] was determined as 9.46 µM; on Thromboxane A2 receptor [2] it was 8.49 µM.
As to `Cc1ccc(Nc2ccc([N+](=O)[O-])cc2S(=O)(=O)NC(=O)NC(C)(C)C)cc1`, the Ratio IC50 in the assay listed under Homo sapiens turned out to be 1.1. The IC50 on Thromboxane A2 receptor [1] was 0.7 µM; in assay [3] it was 0.509 µM; at Thromboxane A2 receptor [2], 0.62 µM.
In the case of `Cc1ccccc1Oc1ccc(C#N)cc1S(=O)(=O)NC(=O)NC(C)C`, the inhibition entry in the assay on Platelet is “Active”. The Ratio IC50 in the assay filed under Homo sapiens came to 1.4. The figures for the IC50 at Thromboxane A2 receptor [1] and at Thromboxane A2 receptor [2] were 8.68 µM and 6.13 µM, respectively.
As for `CC(C)(C)NC(=O)NS(=O)(=O)c1cc(C#N)ccc1Oc1ccc(Br)cc1`, the Ratio IC50 in the assay listed under Homo sapiens stood at 1.1. The IC50 on Thromboxane A2 receptor [1] came to 5.88 µM; at Thromboxane A2 receptor [2], 5.31 µM.
